Assay results: ChEMBL document CHEMBL1158565, “Antagonism of 4-substituted 1,4-dihydropyridine-3,5-dicarboxylates toward voltage-dependent L-type Ca2+ channels Ca V 1.3 and Ca V 1.2” (Bioorg Med Chem, 2010)

Columns and labels:
[1] = biological target: T1, Voltage-dependent L-type calcium channel subunit alpha-1C (Oryctolagus cuniculus, UniProt P15381); assay: Antagonist activity at rabbit Cav1.2 expressed in tsA201 cells assessed as inhibition of voltage pulse-induced calcium current at 200 nM by whole-cell patch-clamp recording
[2] = Selectivity ratio of antagonist activity at rat Cav1.3 to antagonist activity at rabbit Cav1.2 at 200 nM; format: functional
How it was run: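 Percent inhibition of Cav1.3 current was divided by that of Cav1.2 at the same concentration. Currents were from whole-cell patch clamp in transiently transfected tsA201 cells: Ba2+ bath, pH 7.4, steps from -60 mV, about 22 °C.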

[3] = biological target: Voltage-dependent L-type calcium channel subunit alpha-1D (Rattus norvegicus) (UniProt P27732); assay: Antagonist activity at rat Cav1.3 expressed in HEK293 cells assessed as inhibition of voltage pulse-induced calcium current at 200 nM by FLIPR calcium 4 assay; format: functional, cell-based; settings: in the assay text read “by whole-cell patch-clamp recording” for “by FLIPR calcium 4 assay”
How it was run: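 Whole-cell patch clamp on tsA201 cells transiently cotransfected with rabbit Cav1.2 α1C or rat Cav1.3 α1D, Cavβ3 and Cavα2δ-1 (1:1:1) plus GFP. GFP cells were recorded after replating at 48 h. Bath (mM): 110 NaCl, 1 MgCl2, 10 BaCl2, 10 HEPES, 10 glucose, 20 CsCl, pH 7.4. Compound was diluted from DMSO stock and perfused. Pulses ran from -60 mV to +10 or 0 mV with tetrodotoxin at about 22 °C. Read-out was percent current inhibition.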

[4] = biological target: Voltage-dependent L-type calcium channel subunit alpha-1D (Rattus norvegicus, UniProt P27732); assay: Antagonist activity at rat Cav1.3 expressed in HEK293 cells assessed as inhibition of voltage pulse-induced calcium current by FLIPR calcium 4 assay; format: functional, cell-based
How it was run: (§1)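 HEK293 lines stably expressing Cavβ3 and Cavα2δ-1 plus Cav1.2 α1C (rabbit) or Cav1.3 α1D (rat) were selected with zeocin/hygromycin. Calcium signals were read by FLIPR with Calcium 4 dye. IC50 came from 11-point dose-response curves. Signal percentage error (SD/mean) was 6.4% for Cav1.2 and 4.1% for Cav1.3 cells.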

[5] = biological target: T1, Voltage-dependent L-type calcium channel subunit alpha-1C; assay: Antagonist activity at rabbit Cav1.2 expressed in HEK293 cells assessed as inhibition of voltage pulse-induced calcium current by FLIPR calcium 4 assay; format: functional, cell-based
How it was run: as §1

T1 sequence (P15381 whole entry): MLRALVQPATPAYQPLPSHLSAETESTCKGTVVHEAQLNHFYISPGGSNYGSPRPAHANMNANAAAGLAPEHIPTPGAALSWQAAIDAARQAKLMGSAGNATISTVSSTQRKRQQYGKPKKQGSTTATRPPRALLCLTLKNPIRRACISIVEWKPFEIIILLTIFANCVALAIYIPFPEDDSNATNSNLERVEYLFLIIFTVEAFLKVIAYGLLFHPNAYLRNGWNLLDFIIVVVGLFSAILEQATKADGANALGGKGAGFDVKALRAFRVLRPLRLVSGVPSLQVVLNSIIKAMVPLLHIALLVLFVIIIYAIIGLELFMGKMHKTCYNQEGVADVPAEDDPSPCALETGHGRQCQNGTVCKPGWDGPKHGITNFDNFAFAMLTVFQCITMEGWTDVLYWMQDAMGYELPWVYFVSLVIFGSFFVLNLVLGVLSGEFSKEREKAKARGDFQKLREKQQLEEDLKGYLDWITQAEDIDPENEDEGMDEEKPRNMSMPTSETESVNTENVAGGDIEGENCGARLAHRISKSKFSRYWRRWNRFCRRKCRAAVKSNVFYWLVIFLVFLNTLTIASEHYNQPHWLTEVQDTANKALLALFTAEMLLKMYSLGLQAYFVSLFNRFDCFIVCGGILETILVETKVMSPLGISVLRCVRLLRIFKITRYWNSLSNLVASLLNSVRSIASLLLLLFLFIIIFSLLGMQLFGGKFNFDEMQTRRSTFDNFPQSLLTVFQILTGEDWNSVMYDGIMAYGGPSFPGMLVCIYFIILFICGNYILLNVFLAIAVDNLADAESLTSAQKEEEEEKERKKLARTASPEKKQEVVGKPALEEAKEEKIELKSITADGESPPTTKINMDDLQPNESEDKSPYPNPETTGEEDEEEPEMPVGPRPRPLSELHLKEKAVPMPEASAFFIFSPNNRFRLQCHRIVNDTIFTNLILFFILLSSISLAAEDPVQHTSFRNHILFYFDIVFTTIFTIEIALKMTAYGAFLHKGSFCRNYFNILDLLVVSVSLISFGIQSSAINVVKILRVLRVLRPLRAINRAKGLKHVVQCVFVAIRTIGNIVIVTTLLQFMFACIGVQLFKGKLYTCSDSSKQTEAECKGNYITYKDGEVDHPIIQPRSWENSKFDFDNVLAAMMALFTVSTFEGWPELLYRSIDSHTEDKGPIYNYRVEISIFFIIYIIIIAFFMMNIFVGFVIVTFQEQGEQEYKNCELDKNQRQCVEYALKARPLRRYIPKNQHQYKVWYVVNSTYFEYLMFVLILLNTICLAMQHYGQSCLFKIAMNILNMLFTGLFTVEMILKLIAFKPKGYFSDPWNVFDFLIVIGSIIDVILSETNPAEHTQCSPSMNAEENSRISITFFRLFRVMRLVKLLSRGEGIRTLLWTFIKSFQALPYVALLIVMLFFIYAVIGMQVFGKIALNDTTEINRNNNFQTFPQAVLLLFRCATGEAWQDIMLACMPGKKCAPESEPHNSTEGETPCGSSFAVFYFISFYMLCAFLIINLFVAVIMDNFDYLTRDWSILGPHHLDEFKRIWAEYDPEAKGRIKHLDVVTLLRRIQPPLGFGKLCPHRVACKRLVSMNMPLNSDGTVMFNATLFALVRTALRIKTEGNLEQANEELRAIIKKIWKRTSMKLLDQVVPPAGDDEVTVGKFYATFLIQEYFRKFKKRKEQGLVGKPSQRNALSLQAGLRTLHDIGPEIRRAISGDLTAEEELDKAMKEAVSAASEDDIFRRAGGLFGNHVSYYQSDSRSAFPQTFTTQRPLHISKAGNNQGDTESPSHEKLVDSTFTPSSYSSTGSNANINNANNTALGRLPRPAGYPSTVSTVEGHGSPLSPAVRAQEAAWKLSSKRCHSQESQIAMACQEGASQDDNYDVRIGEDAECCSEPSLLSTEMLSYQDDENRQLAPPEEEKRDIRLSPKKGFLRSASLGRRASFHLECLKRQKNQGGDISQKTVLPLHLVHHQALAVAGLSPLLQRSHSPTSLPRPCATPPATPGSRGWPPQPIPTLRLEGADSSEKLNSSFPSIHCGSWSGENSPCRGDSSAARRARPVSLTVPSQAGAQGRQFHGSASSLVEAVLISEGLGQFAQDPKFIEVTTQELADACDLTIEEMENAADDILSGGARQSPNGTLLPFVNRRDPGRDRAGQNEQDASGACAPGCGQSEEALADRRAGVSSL
Chain of Voltage-dependent L-type calcium channel subunit alpha-1D (Rattus norvegicus) (P27732 whole entry, the tested form may be a part): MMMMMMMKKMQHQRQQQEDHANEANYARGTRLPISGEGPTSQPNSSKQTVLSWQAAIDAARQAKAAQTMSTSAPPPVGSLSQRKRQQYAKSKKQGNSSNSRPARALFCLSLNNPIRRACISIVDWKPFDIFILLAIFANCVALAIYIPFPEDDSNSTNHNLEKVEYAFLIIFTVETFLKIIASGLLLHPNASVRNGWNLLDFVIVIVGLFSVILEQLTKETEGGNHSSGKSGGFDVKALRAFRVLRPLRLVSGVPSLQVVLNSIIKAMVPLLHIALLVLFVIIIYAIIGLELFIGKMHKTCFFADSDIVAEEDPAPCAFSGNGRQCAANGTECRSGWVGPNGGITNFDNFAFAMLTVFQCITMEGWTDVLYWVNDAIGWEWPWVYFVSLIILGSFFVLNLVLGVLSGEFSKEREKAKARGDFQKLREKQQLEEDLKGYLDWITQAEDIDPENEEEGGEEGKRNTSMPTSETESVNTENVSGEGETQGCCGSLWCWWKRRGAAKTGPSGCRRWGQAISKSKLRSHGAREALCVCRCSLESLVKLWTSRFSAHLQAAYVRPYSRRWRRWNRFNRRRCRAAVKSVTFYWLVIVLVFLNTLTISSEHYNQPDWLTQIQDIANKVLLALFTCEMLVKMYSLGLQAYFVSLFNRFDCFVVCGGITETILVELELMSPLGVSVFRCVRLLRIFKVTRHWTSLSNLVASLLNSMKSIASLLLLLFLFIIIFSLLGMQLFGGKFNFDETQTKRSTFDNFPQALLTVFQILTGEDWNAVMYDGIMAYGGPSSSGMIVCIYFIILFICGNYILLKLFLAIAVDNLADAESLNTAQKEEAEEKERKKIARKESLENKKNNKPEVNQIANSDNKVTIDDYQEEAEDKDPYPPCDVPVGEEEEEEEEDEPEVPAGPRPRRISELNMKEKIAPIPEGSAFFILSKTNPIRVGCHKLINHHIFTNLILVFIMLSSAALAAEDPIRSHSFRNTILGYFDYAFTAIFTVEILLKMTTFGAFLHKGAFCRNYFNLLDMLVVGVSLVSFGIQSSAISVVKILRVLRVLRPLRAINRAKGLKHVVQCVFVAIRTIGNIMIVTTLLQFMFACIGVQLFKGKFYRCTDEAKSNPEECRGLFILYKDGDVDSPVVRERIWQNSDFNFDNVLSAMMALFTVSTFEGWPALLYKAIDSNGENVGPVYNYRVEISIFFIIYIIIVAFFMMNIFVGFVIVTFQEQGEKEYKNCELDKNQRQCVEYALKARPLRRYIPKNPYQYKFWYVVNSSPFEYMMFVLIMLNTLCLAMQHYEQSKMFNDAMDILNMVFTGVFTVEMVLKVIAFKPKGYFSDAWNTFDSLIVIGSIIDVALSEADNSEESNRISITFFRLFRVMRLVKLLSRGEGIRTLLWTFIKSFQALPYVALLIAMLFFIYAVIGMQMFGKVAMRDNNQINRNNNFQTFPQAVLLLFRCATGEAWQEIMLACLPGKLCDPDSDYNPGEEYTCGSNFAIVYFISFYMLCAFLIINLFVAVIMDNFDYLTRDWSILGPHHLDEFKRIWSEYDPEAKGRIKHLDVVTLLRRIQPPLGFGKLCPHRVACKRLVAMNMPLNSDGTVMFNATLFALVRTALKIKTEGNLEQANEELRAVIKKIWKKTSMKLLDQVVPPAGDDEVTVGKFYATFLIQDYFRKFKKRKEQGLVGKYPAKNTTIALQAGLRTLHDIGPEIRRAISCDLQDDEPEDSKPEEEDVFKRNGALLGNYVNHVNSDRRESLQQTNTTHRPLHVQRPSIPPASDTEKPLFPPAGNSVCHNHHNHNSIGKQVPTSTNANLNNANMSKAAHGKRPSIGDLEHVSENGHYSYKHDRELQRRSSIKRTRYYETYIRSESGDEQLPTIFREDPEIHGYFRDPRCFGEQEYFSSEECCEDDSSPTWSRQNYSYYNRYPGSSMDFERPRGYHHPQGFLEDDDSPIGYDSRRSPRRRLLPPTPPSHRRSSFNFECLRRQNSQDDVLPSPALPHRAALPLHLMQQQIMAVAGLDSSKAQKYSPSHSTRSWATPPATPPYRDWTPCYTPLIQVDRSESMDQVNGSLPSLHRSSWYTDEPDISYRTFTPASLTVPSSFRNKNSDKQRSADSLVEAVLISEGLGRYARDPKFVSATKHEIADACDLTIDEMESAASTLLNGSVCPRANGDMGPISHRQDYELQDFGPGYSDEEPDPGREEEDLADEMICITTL
Chain of Voltage-dependent L-type calcium channel subunit alpha-1D (P27732 whole entry): as the sequence (P27732 whole entry, the tested form may be a part) above

SMILES	inhibition at 0.2 µM [1]	Selectivity ratio [2]	inhibition [3]	IC50 [4]	IC50 [5]
CCOC(=O)C1=C(C)NC(C)=C(C(=O)OCC)C1C1CCCCC1	26%	0.81	21%	–	–
COC(=O)C1=C(C)NC(C)=C(C(=O)OC(C)C)C1c1cccc([N+](=O)[O-])c1 (stereo not drawn)	96%	0.93	89%	–	–
CCOC(=O)C1=C(C)NC(CC)=C(C(=O)OCC)C1c1cccc([N+](=O)[O-])c1 (stereo not drawn)	93%	0.95	88%	–	–
CCOC(=O)C1=C(C(F)(F)F)NC(C(F)(F)F)=C(C(=O)OCC)C1c1cccc(C(F)(F)F)c1	61%	1.1	67%	–	–
CCOC(=O)C1=C(C)NC(C)=C(C(=O)OCC)C1c1csc2ccccc12	80%	0.7	57%	–	–
COC(=O)C1=C(C)NC(C)=C(C(=O)OCC(C)C)C1c1cccc([N+](=O)[O-])c1 (stereo not drawn)	94%	0.96	90%	–	–
CCOC(=O)C1=C(C)NC(C)=C(C(=O)OCC)C1c1cc(Br)cc(Br)c1	74%	0.98	72%	–	–
CC1=C(C(=O)OC(C)C)C(c2cccc([N+](=O)[O-])c2)C(C(=O)OC(C)C)=C(C)N1	77%	0.86	66%	–	–
CCCC1C(C(=O)OCC)=C(C)NC(C)=C1C(=O)OCC	42%	0.86	36%	–	–
CCOC(=O)C1=C(C)NC(C)=C(C(=O)OCC)C1c1ccsc1	54%	0.93	50%	–	–
CCOC(=O)C1=C(C)NC(C)=C(C(=O)OCC)C1c1ccccc1I	96%	0.99	95%	–	–
CCOC(=O)C1=C(C)NC(C)=C(C(=O)OCC)C1c1ccc(Cl)c([N+](=O)[O-])c1	86%	0.77	66%	–	–
CC1=C(C(=O)OCC(C)C)C(c2cccc([N+](=O)[O-])c2)C(C(=O)OCC(C)C)=C(C)N1	52%	1.14	59%	–	–
CCOC(=O)C1=C(C)NC(C)=C(C(=O)OCC)C1c1ccccc1-c1ccccc1	73%	0.89	65%	–	–
CCOC(=O)C1=C(C)NC(C)=C(C(=O)OCC)C1c1cc(C(F)(F)F)cc(C(F)(F)F)c1	38%	1	38%	–	–
CCOC(=O)C1=C(C)N=C(C)/C(=C(/O)OCC)C1c1cccs1 (stereo not drawn)	65%	0.87	57%	–	–
CCOC(=O)C1=C(C)NC(C)=C(C(=O)OCC)C1c1ccoc1	56%	0.57	32%	–	–
CCOC(=O)C1=C(C)NC(C)=C(C(=O)OCC)C1c1cc([N+](=O)[O-])ccc1Cl	97%	0.92	89%	–	–
COC(=O)C1=C(C)NC(C)=C(C(=O)OC(C)(C)C)C1c1cccc([N+](=O)[O-])c1 (stereo not drawn) [MEBUDIPINE]	91%	0.93	85%	–	–
CCOC(=O)C1=C(C)NC(C)=C(C(=O)OCC)C1c1ccc2ccccc2c1	16%	0.75	12%	–	–
CCOC(=O)C1=C(C)N=C(C)/C(=C(/O)OCC)C1c1ccncc1 (stereo not drawn)	27%	0.56	15%	–	–
CCOC(=O)C1=C(C(F)(F)F)NC(C(F)(F)F)=C(C(=O)OCC)C1c1cccc([N+](=O)[O-])c1	34%	1.11	38%	–	–
CCOC(=O)C1=C(C)NC(C)=C(C(=O)OCC)C1c1ccccc1SC	–	–	–	0.015 µM	0.008 µM
